Data reported in ChEMBL document CHEMBL3108700, “Designing anti-inflammatory drugs from parasitic worms: a synthetic small molecule analogue of the Acanthocheilonema viteae product ES-62 prevents development of collagen-induced arthritis” (J Med Chem, 2013).
The source made the active and inactive calls. The rule behind the calls is not given here.

Columns and labels:
[1] = target: T1, Toll-like receptor 9 (Mus musculus) (UniProt Q9EQU3); test: Inhibition of TLR9 in BALB/c mouse BMDM assessed as downregulation of CpG-stimulated IL-6 level at 5 ug/ml preincubated for 18 hrs followed by CpG challenge measured after 24 hrs by ELISA relative to control
T1 sequence (whole entry): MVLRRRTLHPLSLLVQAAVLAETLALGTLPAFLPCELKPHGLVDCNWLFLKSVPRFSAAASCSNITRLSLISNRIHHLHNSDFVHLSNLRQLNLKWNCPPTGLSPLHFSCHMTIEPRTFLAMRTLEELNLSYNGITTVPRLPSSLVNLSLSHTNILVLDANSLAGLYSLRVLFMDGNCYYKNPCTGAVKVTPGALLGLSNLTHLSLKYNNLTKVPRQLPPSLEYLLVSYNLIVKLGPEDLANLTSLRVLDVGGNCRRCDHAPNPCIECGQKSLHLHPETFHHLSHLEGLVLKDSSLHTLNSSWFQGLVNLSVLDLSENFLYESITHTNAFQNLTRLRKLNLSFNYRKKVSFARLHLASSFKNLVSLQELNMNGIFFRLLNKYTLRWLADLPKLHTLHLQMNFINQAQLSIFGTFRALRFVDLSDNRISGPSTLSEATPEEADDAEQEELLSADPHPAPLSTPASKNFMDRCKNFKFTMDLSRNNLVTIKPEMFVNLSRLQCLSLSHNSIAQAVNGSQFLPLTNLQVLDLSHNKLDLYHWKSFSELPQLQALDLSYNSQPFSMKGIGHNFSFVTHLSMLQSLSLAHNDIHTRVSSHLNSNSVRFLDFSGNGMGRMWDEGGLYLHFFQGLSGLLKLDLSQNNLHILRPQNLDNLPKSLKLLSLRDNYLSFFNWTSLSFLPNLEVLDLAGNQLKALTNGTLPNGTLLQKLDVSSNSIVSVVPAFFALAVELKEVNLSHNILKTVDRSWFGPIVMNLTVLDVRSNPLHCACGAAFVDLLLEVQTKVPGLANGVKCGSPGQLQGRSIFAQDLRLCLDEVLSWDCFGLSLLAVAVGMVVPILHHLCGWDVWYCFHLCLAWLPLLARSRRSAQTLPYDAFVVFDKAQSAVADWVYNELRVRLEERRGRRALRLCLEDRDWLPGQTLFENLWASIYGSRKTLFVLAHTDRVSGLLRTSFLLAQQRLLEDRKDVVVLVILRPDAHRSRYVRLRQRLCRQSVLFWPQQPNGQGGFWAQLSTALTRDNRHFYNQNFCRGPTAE
In short: (§1)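 BALB/c male bone marrow macrophages were differentiated 7 days with L929 supernatant (≥99% CD11b+/F4/80+). Cells were plated at 2 × 10^5/well in triplicate, rested overnight, and given compounds at 5 μg/mL for 18 h. They were then stimulated with 100 ng/mL S. minnesota LPS, 10 ng/mL Pam3CSK4 (BLP) or 0.01 μM CpG for 24 h. Supernatant IL-12p40 and IL-6 were measured by ELISA (sensitivity 16 pg/mL).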

[2] = target: T2, Toll-like receptor 4 (Mus musculus) (UniProt Q9QUK6); test: Inhibition of TLR4 in BALB/c mouse BMDM assessed as downregulation of LPS-stimulated IL-6 level at 5 ug/ml preincubated for 18 hrs followed by LPS challenge measured after 24 hrs by ELISA relative to control; in short: as §1
T2 sequence (whole entry): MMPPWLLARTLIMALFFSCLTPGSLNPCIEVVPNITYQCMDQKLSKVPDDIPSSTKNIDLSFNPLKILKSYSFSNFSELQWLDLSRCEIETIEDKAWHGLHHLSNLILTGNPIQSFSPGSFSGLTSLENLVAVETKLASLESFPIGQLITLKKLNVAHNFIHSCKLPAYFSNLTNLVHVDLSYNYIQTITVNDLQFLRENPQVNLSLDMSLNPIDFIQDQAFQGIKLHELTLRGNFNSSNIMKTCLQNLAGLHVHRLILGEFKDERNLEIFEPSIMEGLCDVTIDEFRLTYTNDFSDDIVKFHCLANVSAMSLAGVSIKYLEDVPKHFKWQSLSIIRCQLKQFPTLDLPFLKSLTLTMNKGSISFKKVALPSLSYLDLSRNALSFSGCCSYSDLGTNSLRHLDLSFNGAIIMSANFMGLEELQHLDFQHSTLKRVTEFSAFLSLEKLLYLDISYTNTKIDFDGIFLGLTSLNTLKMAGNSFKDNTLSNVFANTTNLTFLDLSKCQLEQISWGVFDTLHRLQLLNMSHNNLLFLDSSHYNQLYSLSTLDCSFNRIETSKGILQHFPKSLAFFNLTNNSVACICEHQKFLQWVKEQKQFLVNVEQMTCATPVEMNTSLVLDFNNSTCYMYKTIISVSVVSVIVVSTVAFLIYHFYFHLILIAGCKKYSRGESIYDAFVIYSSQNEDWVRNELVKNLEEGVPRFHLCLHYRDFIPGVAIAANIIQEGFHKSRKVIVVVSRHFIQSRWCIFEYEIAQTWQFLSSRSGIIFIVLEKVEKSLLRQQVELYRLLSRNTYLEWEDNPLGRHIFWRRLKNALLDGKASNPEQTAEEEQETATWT

[3] = target: T2, Toll-like receptor 4 (Mus musculus); test: Inhibition of TLR4 in BALB/c mouse BMDM assessed as downregulation of LPS-stimulated IL-12p40 level at 5 ug/ml preincubated for 18 hrs followed by LPS challenge measured after 24 hrs by ELISA relative to control; in short: as §1
TLR2/TLR6 (Mus musculus) [4] = target: T3, TLR2/TLR6 (Mus musculus) (UniProt Q9QUN7+Q9EPW9); test: Inhibition of TLR2/6 in BALB/c mouse BMDM assessed as downregulation of BLP-stimulated IL-6 level at 5 ug/ml preincubated for 18 hrs followed by BLP challenge measured after 24 hrs by ELISA relative to control; type: protein-complex assay; in short: as §1
[5] = target: T1, Toll-like receptor 9 (Mus musculus); test: Inhibition of TLR9 in BALB/c mouse BMDM assessed as downregulation of CpG-stimulated IL-12p40 level at 5 ug/ml preincubated for 18 hrs followed by CpG challenge measured after 24 hrs by ELISA relative to control; in short: as §1
TLR2/TLR6 (Mus musculus) [6] = target: T3, TLR2/TLR6 (Mus musculus); test: Inhibition of TLR2/6 in BALB/c mouse BMDM assessed as downregulation of BLP-stimulated IL-12p40 level at 5 ug/ml preincubated for 18 hrs followed by BLP challenge measured after 24 hrs by ELISA relative to control; type: protein-complex assay; in short: as §1

| inhibition [1] | inhibition [2] | inhibition [3] | inhibition (TLR2/TLR6 (Mus musculus) [4]) | inhibition [5] | inhibition (TLR2/TLR6 (Mus musculus) [6]) | SMILES |
| --- | --- | --- | --- | --- | --- | --- |
| inactive | inactive | inactive | inactive | inactive | inactive | O=S(=O)(CCN1CCCC1)NCc1ccc(Br)cc1 |
| inactive | inactive | inactive | inactive | inactive | inactive | CN(C)CCCNS(=O)(=O)Cc1ccc(Br)cc1 |
| Active | inactive | Active | inactive | inactive | Active | COc1cccc(C(=O)NCCN2CCCC2)c1 |
| inactive | inactive | inactive | inactive | inactive | inactive | CN(C)CCNS(=O)(=O)Cc1ccccc1 |
| inactive | inactive | inactive | Active | inactive | Active | CN(C)CCS(=O)(=O)Cc1ccc(F)cc1 |
| inactive | Active | Active | Active | inactive | Active | Cc1ccc(CS(=O)(=O)CCN2CCCC2)cc1 |
| inactive | inactive | inactive | inactive | inactive | inactive | O=S(=O)(CCN1CCCC1)NCc1ccccc1 |
| inactive | inactive | inactive | inactive | inactive | inactive | O=S(=O)(CCN1CCOCC1)Cc1cccc(F)c1 |
| inactive | inactive | inactive | inactive | inactive | Active | O=S(=O)(CCN1CCOCC1)c1ccccc1 |
| inactive | inactive | inactive | inactive | inactive | inactive | O=S(=O)(Cc1ccccc1)NCCN1CCOCC1 |
| inactive | inactive | inactive | inactive | inactive | inactive | CC[C@H](C)NCCS(=O)(=O)Cc1cccc(F)c1 |
| inactive | inactive | Active | inactive | inactive | Active | COc1ccc2c(CS(=O)(=O)NCCN3CCCC3)cc(=O)oc2c1 |
| inactive | inactive | Active | inactive | inactive | Active | COc1ccc2c(CS(=O)(=O)NCCN3CCOCC3)cc(=O)oc2c1 |
| inactive | inactive | inactive | inactive | inactive | inactive | CN(C)CCCNC(=O)Cc1ccccc1 |
| inactive | inactive | inactive | inactive | inactive | Active | O=S(=O)(CCN1CCCC1)Cc1ccc(F)cc1 |
| inactive | inactive | inactive | inactive | inactive | inactive | C[N+]1(CCCS(=O)(=O)Cc2ccc(Br)cc2)CCCC1 |
| inactive | inactive | inactive | inactive | inactive | inactive | O=S(=O)(CCN1CCOCC1)Nc1ccccc1 |
| inactive | inactive | inactive | inactive | inactive | inactive | CC[C@H](C)NCCS(=O)(=O)c1ccccc1 |
| inactive | inactive | inactive | Active | inactive | Active | CC[C@@H](C)NCCS(=O)(=O)Cc1cccc(F)c1 |
| inactive | inactive | inactive | inactive | inactive | inactive | CC[C@@H](C)NCCS(=O)(=O)Cc1ccc(Br)cc1 |
| inactive | inactive | inactive | inactive | inactive | inactive | Cc1ccc(CNS(=O)(=O)CCN2CCCC2)cc1 |
| inactive | inactive | inactive | inactive | inactive | Active | O=C(CCN1CCOCC1)NCc1cccc2cnccc12 |
| inactive | inactive | inactive | inactive | inactive | inactive | CN(C)CCOP(=O)(O)Cc1ccc(Br)cc1 |
| inactive | inactive | Active | inactive | inactive | inactive | O=S(=O)(CCN1CCCC1)Cc1ccc(Br)cc1 |
